Data: ChEMBL document CHEMBL1132183 (J Med Chem, 1999)

Key:
[1] = biological target: T1, Alpha-1D adrenergic receptor (Homo sapiens, UniProt P25100); experiment: Displacement of [3H]prazosin from human cloned Alpha-1D adrenergic receptor
T1 sequence (P25100 whole entry): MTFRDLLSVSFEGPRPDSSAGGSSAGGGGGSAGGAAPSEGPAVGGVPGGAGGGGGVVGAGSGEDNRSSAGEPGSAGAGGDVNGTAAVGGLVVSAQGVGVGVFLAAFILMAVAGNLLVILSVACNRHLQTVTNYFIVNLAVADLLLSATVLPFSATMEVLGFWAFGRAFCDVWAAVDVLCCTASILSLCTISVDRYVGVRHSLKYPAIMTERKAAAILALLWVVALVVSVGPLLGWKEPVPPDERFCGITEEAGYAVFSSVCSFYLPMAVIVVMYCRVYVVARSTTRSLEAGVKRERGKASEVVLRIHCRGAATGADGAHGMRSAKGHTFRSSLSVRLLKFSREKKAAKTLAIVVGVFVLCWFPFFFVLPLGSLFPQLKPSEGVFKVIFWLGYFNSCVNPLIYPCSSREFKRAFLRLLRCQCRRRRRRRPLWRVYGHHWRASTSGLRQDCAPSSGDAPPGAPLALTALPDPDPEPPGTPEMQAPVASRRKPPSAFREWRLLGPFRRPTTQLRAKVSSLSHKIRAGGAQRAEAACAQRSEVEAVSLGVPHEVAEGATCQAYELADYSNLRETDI
Method in brief: (§1)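 CHO cells stably transfected with each human α1 subtype; 30 μg membrane protein in 50 mM Tris-HCl pH 7.4 with 0.1–0.4 nM [3H]prazosin, 30 min at 25 °C. Competitors 1 pM–10 μM. Nonspecific binding defined with 10 μM phentolamine. Filtration, scintillation counting. Ki by Cheng–Prusoff; 2–3 experiments in triplicate.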

[2] = biological target: T2, 5-hydroxytryptamine receptor 1A (Homo sapiens, UniProt P08908); experiment: Displacement of [3H]8-hydroxy-2-(di-n-propylamino)tetralin from human 5-hydroxytryptamine 1A receptor
T2 sequence (P08908 whole entry): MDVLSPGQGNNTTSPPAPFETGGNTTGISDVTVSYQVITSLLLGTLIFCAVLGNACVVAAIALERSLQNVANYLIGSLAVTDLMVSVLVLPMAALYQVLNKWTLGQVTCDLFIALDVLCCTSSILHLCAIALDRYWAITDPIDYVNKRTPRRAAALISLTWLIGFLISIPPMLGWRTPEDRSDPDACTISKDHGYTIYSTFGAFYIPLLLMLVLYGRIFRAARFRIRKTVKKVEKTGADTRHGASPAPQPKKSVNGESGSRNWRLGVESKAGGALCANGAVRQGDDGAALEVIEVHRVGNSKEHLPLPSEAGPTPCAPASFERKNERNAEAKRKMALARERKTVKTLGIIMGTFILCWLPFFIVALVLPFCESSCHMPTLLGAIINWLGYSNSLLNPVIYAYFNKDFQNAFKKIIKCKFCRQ
Method in brief: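 Membranes of HeLa cells stably transfected with human 5-HT1A (genomic clone G-21), in 50 mM Tris-HCl pH 7.4, 2.5 mM MgCl2, 10 μM pargiline. […] Nonspecific binding defined with 10 μM 5-HT. Filtration, scintillation counting. Ki by Cheng–Prusoff; 2–3 experiments in triplicate.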

[3] = biological target: T3, Alpha-1A adrenergic receptor (Homo sapiens, UniProt P35348); experiment: Displacement of [3H]prazosin from human cloned Alpha-1A adrenergic receptor; method in brief: as §1
T3 sequence (P35348 whole entry): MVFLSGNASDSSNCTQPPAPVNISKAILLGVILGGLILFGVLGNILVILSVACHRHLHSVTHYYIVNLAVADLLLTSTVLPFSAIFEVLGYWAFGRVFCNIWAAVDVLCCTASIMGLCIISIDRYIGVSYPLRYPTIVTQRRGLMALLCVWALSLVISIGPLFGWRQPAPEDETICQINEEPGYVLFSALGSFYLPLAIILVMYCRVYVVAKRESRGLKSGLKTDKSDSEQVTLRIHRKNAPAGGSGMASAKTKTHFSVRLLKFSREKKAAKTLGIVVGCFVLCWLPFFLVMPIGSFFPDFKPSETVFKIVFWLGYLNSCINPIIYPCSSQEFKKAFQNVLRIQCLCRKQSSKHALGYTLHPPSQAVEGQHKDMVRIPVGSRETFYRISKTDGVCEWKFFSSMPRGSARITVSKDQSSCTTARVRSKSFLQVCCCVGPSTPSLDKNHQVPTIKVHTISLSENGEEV

[4] = biological target: T4, Alpha-1D adrenergic receptor (Rattus norvegicus) (UniProt P23944); experiment: Alpha-1D adrenergic receptor subtype blocking activity (antagonism) against (-)-noradrenaline-induced contraction of rat thoracic aorta.; assay type: functional, tissue-based
T4 sequence (whole entry): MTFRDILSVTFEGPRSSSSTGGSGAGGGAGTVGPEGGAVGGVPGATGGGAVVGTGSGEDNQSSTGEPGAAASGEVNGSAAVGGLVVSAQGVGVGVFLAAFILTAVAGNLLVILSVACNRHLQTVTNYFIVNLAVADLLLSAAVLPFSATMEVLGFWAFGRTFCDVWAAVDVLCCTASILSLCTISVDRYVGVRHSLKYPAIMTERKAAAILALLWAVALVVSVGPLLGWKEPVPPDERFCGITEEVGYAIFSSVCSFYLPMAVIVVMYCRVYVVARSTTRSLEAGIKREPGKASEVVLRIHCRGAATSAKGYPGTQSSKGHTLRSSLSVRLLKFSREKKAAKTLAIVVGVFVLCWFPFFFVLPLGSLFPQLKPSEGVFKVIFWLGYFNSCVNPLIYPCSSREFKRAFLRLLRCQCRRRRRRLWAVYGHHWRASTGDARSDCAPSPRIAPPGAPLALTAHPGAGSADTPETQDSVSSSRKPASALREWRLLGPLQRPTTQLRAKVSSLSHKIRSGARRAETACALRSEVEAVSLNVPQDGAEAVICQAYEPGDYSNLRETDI
Method in brief: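 Helicoidal strips of rat thoracic aorta under 1 g tension, bath with 0.01 μM desipramine and 1 μM (±)-propranolol, equilibrated ≥1 h. Cumulative (–)-noradrenaline curves at 30-min intervals: first two discarded, third as control, fourth after 30-min antagonist exposure. pKb by Arunlakshana–Schild from EC50 dose ratios at 2–3 antagonist concentrations, each tested four times.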

Structure (SMILES) | Ki [1] | Ki [2] | Ki [3] | pKb [4]
O[C@@H]1[C@H](NC[C@@H]2COc3ccccc3O2)CC[C@H]1Oc1ccccc1 | 16.2 nM | 22.4 nM | 77.6 nM | 7.78
O[C@@H]1[C@H](NC[C@H]2COc3ccccc3O2)CC[C@H]1Oc1ccccc1 | – | 5.5 nM | 36.3 nM | 8.17
O[C@H]1[C@@H](NC[C@H]2COc3ccccc3O2)CC[C@@H]1Oc1ccccc1 | 200 nM | 0.832 nM | 389 nM | 6.92
O[C@H]1[C@@H](NC[C@@H]2COc3ccccc3O2)CC[C@@H]1Oc1ccccc1 | 933 nM | 3.72 nM | 955 nM | 6.65
